Converted amounts (≈) assume the structure as drawn.
What was measured:
Streptococcus pyogenes [1] = assay: In vitro antimicrobial activity against Streptococcus pyogenes C203; format: functional
[2] = test system: Bacteroides thetaiotaomicron; assay: In vitro antimicrobial activity against anaerobic bacteria bacteroides thetaiotaomicron 1438; format: functional
[3] = test system: Peptostreptococcus anaerobius; assay: In vitro antimicrobial activity against anaerobic bacteria eubacterium peptostreptococcus anaerobius 1428,; format: functional
Streptococcus pneumoniae [4] = assay: In vitro antimicrobial activity against aerobic bacteria Streptococcus pneumoniae B1-438; format: functional, streptococcus pneum
Phocaeicola vulgatus = assay: In vitro antimicrobial activity against anaerobic bacteria bacteroides vulgatus 1211; format: functional
Staphylococcus aureus [5] = assay: In vitro antimicrobial activity against aerobic bacteria Staphylococcus aureus V135; format: functional
Collinsella aerofaciens [6] = assay: In vitro antimicrobial activity against anaerobic bacteria eubacterium aerofaciens 1235; format: functional
Streptococcus pyogenes [7] = assay: Antimicrobial activity against Streptococcus pyogenes C203; format: functional
Anaerococcus prevotii = assay: In vitro antimicrobial activity against anaerobic bacteria peptococcus prevoti 1281; format: functional
Streptococcus [8] = assay: In vitro antimicrobial activity against aerobic bacteria Streptococcus B 8; format: functional
Enterococcus faecium = assay: In vitro antimicrobial activity against Streptococcus faecium X66; format: functional, streptococcus fae-cium
Haemophilus influenzae [9] = assay: In vitro antimicrobial activity against aerobic bacteria Haemophilus influenzae 465; format: functional
Cutibacterium acnes = assay: In vitro antimicrobial activity against anaerobic bacteria propionibacterium acnes 79; format: functional
Haemophilus influenzae [10] = assay: In vitro antimicrobial activity against aerobic bacteria Haemophilus influenzae 76; format: functional
Clostridioides difficile = assay: In vitro antimicrobial activity against anaerobic bacteria Clostridium difficile 2994; format: functional
[11] = test system: Staphylococcus epidermidis; assay: In vitro antimicrobial activity against Staphylococcus epidermidis EPI1; format: functional
Staphylococcus aureus [12] = assay: In vitro antimicrobial activity against Staphylococcus aureus X1; format: functional
Bacteroides fragilis [13] = assay: In vitro antimicrobial activity against anaerobic bacteria bacteroides fragilis 1936B,; format: functional
Streptococcus [14] = assay: In vitro antimicrobial activity against aerobic bacteria Streptococcus D 8043; format: functional
Bacteroides fragilis [15] = assay: In vitro antimicrobial activity against anaerobic bacteria bacteroides fragilis 111; format: functional
Clostridium perfringens = assay: In vitro antimicrobial activity against anaerobic bacteria clostridium perfringens 81,; format: functional
Clostridium septicum = assay: In vitro antimicrobial activity against anaerobic bacteria clostridium septicum 1128; format: functional
[16] = test system: Peptoniphilus asaccharolyticus; assay: In vitro antimicrobial activity against anaerobic bacteria peptococcus asaccharolyticus 1302; format: functional
[17] = test system: Fusobacterium necrophorum; assay: In vitro antimicrobial activity against anaerobic bacteria usobacterium necrophorum 6054A; format: functional
Streptococcus [18] = assay: In vitro antimicrobial activity against aerobic bacteria Streptococcus D 9960; format: functional
Staphylococcus aureus [19] = assay: In vitro antimicrobial activity against aerobic bacteria Staphylococcus aureus X400; format: functional
Staphylococcus aureus [20] = assay: In vitro antimicrobial activity against aerobic bacteria Staphylococcus aureus V140,; format: functional
Streptococcus [21] = assay: In vitro antimicrobial activity against aerobic bacteria Streptococcus G Kruder; format: functional; conditions: Streptococcus; read-out: MIC
Streptococcus pyogenes [22] = assay: In vivo effective dose against experimental infections in rodent caused by Streptococcus pyogenes C203 when administered sc; format: functional
[23] = test system: Prevotella melaninogenica; assay: In vitro antimicrobial activity against anaerobic bacteria bacteroides melaninogenicus 1856,; format: functional
Streptococcus [24] = assay: In vitro antimicrobial activity against aerobic bacteria Streptococcus D 2041; format: functional
Streptococcus pyogenes [25] = assay: Effective dose against Streptococcus pyogenes C203 when administered orally; format: functional; conditions: po
Method in brief: (§1)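 Mouse protection test: infected mice were dosed twice, at 1 and 5 h postinfection, either subcutaneously or orally. […] The result is expressed as ED50 in mg/kg × 2.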

Fusobacterium = assay: In vitro antimicrobial activity against anaerobic bacteria fusobacterium symbiosum 1470; format: functional
Staphylococcus aureus [26] = assay: In vitro antimicrobial activity against aerobic bacteria Staphylococcus aureus V41; format: functional
Streptococcus [27] = assay: In vitro antimicrobial activity against aerobic bacteria Streptococcus C 24; format: functional
[28] = test system: Prevotella melaninogenica; assay: In vitro antimicrobial activity against anaerobic bacteria bacteroides melaninogenicus 2736; format: functional
Streptococcus pneumoniae [29] = assay: In vitro antimicrobial activity against Streptococcus pneumoniae; format: functional
[30] = test system: Staphylococcus epidermidis; assay: In vitro antimicrobial activity against aerobic bacteria Streptococcus epi 222; format: functional
Bacteroides fragilis [31] = assay: In vitro antimicrobial activity against anaerobic bacteria bacteroides fragilis 1877; format: functional
Streptococcus sanguinis = assay: In vitro antimicrobial activity against aerobic bacteria Streptococcus sanguis MX132; format: functional
[32] = In vitro antimicrobial activity against anaerobic bacteria peptostreptococcus intermedius 1264; format: functional
[33] = test system: Haemophilus parainfluenzae; assay: In vitro antimicrobial activity against aerobic bacteria Haemophilus parainfluenzae 9796; format: functional
Haemophilus influenzae [34] = assay: In vitro antimicrobial activity against aerobic bacteria Haemophilus influenzae MX366,; format: functional
Staphylococcus aureus [35] = assay: In vitro antimicrobial activity against aerobic bacteria Staphylococcus aureus 513E; format: functional
Streptococcus [36] = assay: In vitro antimicrobial activity against aerobic bacteria Streptococcus B 5; format: functional
Eikenella corrodens = assay: In vitro antimicrobial activity against anaerobic bacteria bacteroides corrodens 1874; format: functional
Chlamydia trachomatis = assay: In vitro antimicrobial activity against chlamydia trachomatis.; format: functional
[37] = test system: Staphylococcus epidermidis; assay: In vitro antimicrobial activity against aerobic bacteria Streptococcus epi 270; format: functional
Streptococcus pyogenes [38] = assay: Effective dose against Streptococcus pyogenes C203 when administered sc; format: functional; method in brief: as §1
Streptococcus viridans = assay: In vitro antimicrobial activity against aerobic bacteria Streptococcus viridans 9943; format: functional
Streptococcus pyogenes [39] = assay: In vivo effective dose against experimental infections in rodent caused by Streptococcus pyogenes C203 when administered orally; format: functional; conditions: po
Haemophilus influenzae [40] = assay: In vitro antimicrobial activity against Haemophilus influenzae.; format: functional
Collinsella aerofaciens [41] = assay: In vitro antimicrobial activity against anaerobic bacteria aerofaciens 1235; format: functional
[42] = test system: Peptostreptococcus anaerobius; assay: In vitro antimicrobial activity against anaerobic bacteria peptostreptococcus anaerobius 1428,; format: functional

CC[C@H]1OC(=O)C[C@@H](O)[C@H](C)[C@@H](O[C@@H]2O[C@H](C)[C@@H](O)[C@H](N(C)C)[C@H]2O)[C@@H](CC=O)C[C@@H](C)C(=O)/C=C/C(C)=C/[C@@H]1CO
MIC (Streptococcus pyogenes [1]): 0.25 µg/mL (≈ 0.418 µM) | MIC [2]: 128 µg/mL (≈ 214 µM) | MIC [3]: 32 µg/mL (≈ 53.5 µM) | MIC (Streptococcus pneumoniae [4]): > 128 µg/mL | MIC (Phocaeicola vulgatus): 32 µg/mL (≈ 53.5 µM) | MIC (Staphylococcus aureus [5]): 1 µg/mL (≈ 1.67 µM) | MIC (Collinsella aerofaciens [6]): < 0.5 µg/mL | MIC (Streptococcus pyogenes [7]): 0.25 µg/mL (≈ 0.418 µM) | MIC (Anaerococcus prevotii): 16 µg/mL (≈ 26.8 µM) | MIC (Streptococcus [8]): 0.5 µg/mL (≈ 0.836 µM) | MIC (Enterococcus faecium): 1 µg/mL (≈ 1.67 µM) | MIC (Haemophilus influenzae [9]): 4 µg/mL (≈ 6.69 µM) | MIC (Cutibacterium acnes): 8 µg/mL (≈ 13.4 µM) | MIC (Haemophilus influenzae [10]): 2 µg/mL (≈ 3.35 µM) | MIC (Clostridioides difficile): 4 µg/mL (≈ 6.69 µM) | MIC [11]: 1 µg/mL (≈ 1.67 µM) | MIC (Staphylococcus aureus [12]): 1 µg/mL (≈ 1.67 µM) | MIC (Bacteroides fragilis [13]): 32 µg/mL (≈ 53.5 µM) | MIC (Streptococcus [14]): 0.5 µg/mL (≈ 0.836 µM) | MIC (Bacteroides fragilis [15]): 32 µg/mL (≈ 53.5 µM) | MIC (Clostridium perfringens): < 0.5 µg/mL | MIC (Clostridium septicum): 4 µg/mL (≈ 6.69 µM) | MIC [16]: 2 µg/mL (≈ 3.35 µM) | MIC [17]: < 0.5 µg/mL | MIC (Streptococcus [18]): 1 µg/mL (≈ 1.67 µM) | MIC (Staphylococcus aureus [19]): 2 µg/mL (≈ 3.35 µM) | MIC (Staphylococcus aureus [20]): 1 µg/mL (≈ 1.67 µM) | MIC (Streptococcus [21]): 0.25 µg/mL (≈ 0.418 µM) | ED50 (Streptococcus pyogenes [22]): 3.9 mg/kg | MIC [23]: 8 µg/mL (≈ 13.4 µM) | MIC (Streptococcus [24]): 0.5 µg/mL (≈ 0.836 µM) | ED50 (Streptococcus pyogenes [25]): 3.3 mg/kg | MIC (Fusobacterium): < 0.005 µg/mL | MIC (Staphylococcus aureus [26]): 2 µg/mL (≈ 3.35 µM) | MIC (Streptococcus [27]): 0.5 µg/mL (≈ 0.836 µM) | MIC [28]: 8 µg/mL (≈ 13.4 µM) | MIC (Streptococcus pneumoniae [29]): 0.25 µg/mL (≈ 0.418 µM) | MIC [30]: 0.25 µg/mL (≈ 0.418 µM) | MIC (Bacteroides fragilis [31]): 64 µg/mL (≈ 107 µM) | MIC (Streptococcus sanguinis): 0.25 µg/mL (≈ 0.418 µM) | MIC [32]: 1 µg/mL (≈ 1.67 µM) | MIC [33]: 4 µg/mL (≈ 6.69 µM) | MIC (Haemophilus influenzae [34]): 2 µg/mL (≈ 3.35 µM) | MIC (Staphylococcus aureus [35]): 1 µg/mL (≈ 1.67 µM) | MIC (Streptococcus [36]): 1 µg/mL (≈ 1.67 µM) | MIC (Eikenella corrodens): 32 µg/mL (≈ 53.5 µM) | MIC (Chlamydia trachomatis): 0.5 µg/mL (≈ 0.836 µM) | MIC [37]: > 128 µg/mL | ED50 (Streptococcus pyogenes [38]): 97 mg/kg | MIC (Streptococcus viridans): > 128 µg/mL | ED50 (Streptococcus pyogenes [39]): 102 mg/kg | MIC (Haemophilus influenzae [40]): 2 µg/mL (≈ 3.35 µM)

CC[C@H]1OC(=O)C[C@@H](O)[C@H](C)[C@@H](O[C@@H]2O[C@H](C)[C@@H](O[C@H]3C[C@@](C)(O)[C@@H](O)[C@H](C)O3)[C@H](N(C)C)[C@H]2O)[C@@H](CCO)C[C@@H](C)C(=O)/C=C/C(C)=C/[C@@H]1CO[C@@H]1O[C@H](C)[C@@H](O)[C@@H](OC)[C@H]1OC [RELOMYCIN]
MIC (Streptococcus pyogenes [1]): 2 µg/mL (≈ 2.18 µM) | MIC [2]: 4 µg/mL (≈ 4.36 µM) | MIC (Phocaeicola vulgatus): > 8 µg/mL | MIC (Anaerococcus prevotii): > 8 µg/mL | MIC (Enterococcus faecium): 64 µg/mL (≈ 69.7 µM) | MIC (Cutibacterium acnes): 8 µg/mL (≈ 8.71 µM) | MIC (Clostridioides difficile): 1 µg/mL (≈ 1.09 µM) | MIC [11]: 4 µg/mL (≈ 4.36 µM) | MIC (Staphylococcus aureus [12]): 4 µg/mL (≈ 4.36 µM) | MIC (Bacteroides fragilis [13]): 8 µg/mL (≈ 8.71 µM) | MIC (Bacteroides fragilis [15]): 4 µg/mL (≈ 4.36 µM) | MIC (Clostridium perfringens): > 8 µg/mL | MIC (Clostridium septicum): 8 µg/mL (≈ 8.71 µM) | MIC [16]: 1 µg/mL (≈ 1.09 µM) | MIC [17]: 1 µg/mL (≈ 1.09 µM) | ED50 (Streptococcus pyogenes [22]): 15.4 mg/kg | MIC [23]: 4 µg/mL (≈ 4.36 µM) | MIC (Fusobacterium): 4 µg/mL (≈ 4.36 µM) | MIC [28]: 8 µg/mL (≈ 8.71 µM) | MIC (Streptococcus pneumoniae [29]): 32 µg/mL (≈ 34.9 µM) | MIC (Bacteroides fragilis [31]): > 8 µg/mL | MIC [32]: > 8 µg/mL | MIC (Collinsella aerofaciens [41]): 1 µg/mL (≈ 1.09 µM) | MIC (Eikenella corrodens): > 8 µg/mL | MIC (Chlamydia trachomatis): > 1 µg/mL | MIC [42]: > 8 µg/mL | ED50 (Streptococcus pyogenes [39]): > 100 mg/kg | MIC (Haemophilus influenzae [40]): > 128 µg/mL
